Measurements from PMC6051889 (ACS chemical neuroscience, 2018).

What was measured:
[1] = IV doses 30–60 mg/kg, within 5 min, Male CD1 mice; cited from earlier work
[2] = Plasma pharmacokinetics in mice; type: in vivo; conditions: BALB/c mouse, IV
In short: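 Balb/c mice received a single IV or oral-gavage dose, with low-dose isoflurane restraint for gavage. Each mouse gave one time point: 3 mice per point, 10 time points. Blood was taken by cardiac puncture under deep isoflurane anaesthesia, and plasma was assayed for parent compound by validated LC-MS/MS.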

[3] = Plasma stability, mouse plasma

Row | Compound | in vivo antinociceptive activity (hotplate) [1] | time until completely consumed in plasma [2] | microsomal degradation (Microsomal stability; in the absence of NADPH) | material metabolized (Microsomal stability; mouse, rat and human NADPH-charged microsomes, 2 h, 0.50 μM) | remaining at 4 h, 50 μM [3]
1 | [D-Pen^2,D-Pen^5]-enkephalin [DPDPE] | demonstrated in vivo antinociceptive activity |  |  |  | 
2 | CC(C)C[C@H](NC(=O)[C@H](Cc1ccccc1)NC(=O)CNC(=O)CNC(=O)[C@@H](N)Cc1ccc(O)cc1)C(=O)O [Compound 1, Leu-enkephalin] |  | ≤ 5 min | slowly degraded | 38–50% | > 90%
